# Source: ChEMBL document CHEMBL1124658, “Conformationally restricted analogues of the muscarinic agent N-methyl-N-(1-methyl-4-pyrrolidino-2-butynyl)acetamide” (J Med Chem, 1989)
# Experiments:
# [1] = species on record: Cavia porcellus; experiment: Dissociation constant of the compound-receptor complex.; assay type: functional
# Summary of the method: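 Guinea pig ileum in Tyrode solution (pH 7.4) with 0.3 mM hexamethonium at 37 °C, contractions recorded isotonically at 1 g tension. Cumulative carbachol concentration–response curves were built in steps of a factor of 2.15, in the presence of at least three antagonist concentrations. Antagonism was analysed by Schild plots.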
# [2] = species on record: Mus musculus; experiment: Antimuscarinic activity in intact mice was determined as the dose required to double the dose of oxotremorine inducing a predetermined tremor intensity; assay type: functional
# Summary of the method: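 Male Swiss–Webster mice (24–32 g) were given the compound ip at 200 μmol/kg in groups of six or more, with six untreated controls. Twenty minutes later the oxotremorine ED50 (iv) was found by the up-and-down method, with intermittent spontaneous grade 2 tremor as end point. Active compounds were tested at two more doses, and the doubling dose came from linear regression of oxotremorine ED50 against antagonist dose.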
# [3] = species on record: Cavia porcellus; experiment: Maximum contractile response relative to that elicited by carbachol in guinea pig ileum; assay type: functional
# Summary of the method: (§1)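 Guinea pig ileum in Tyrode (pH 7.4, 0.3 mM hexamethonium), 37 °C, isotonic contractions at 1 g tension; cumulative agonist concentration–response curves, concentration raised stepwise by a factor of 2.15; maximal contraction expressed relative to the carbachol maximum. Three determinations, each in triplicate.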
# [4] = species on record: Cavia porcellus; experiment: Equilibrium dissociation constant of the compound-receptor complex was determined by its ability to antagonize carbachol-induced contractions in the ileum (spasmolytic activity); assay type: functional
# Summary of the method: (§2)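 Isolated guinea pig ileum in Tyrode solution (pH 7.4, 0.3 mM hexamethonium), 37 °C, isotonic recording at 1 g tension. Cumulative carbachol concentration–response curves (stepwise ×2.15) with at least three antagonist concentrations; dissociation constant from shifts, Schild slope checked where range allowed. Three determinations in triplicate.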
# [5] = species on record: Mus musculus; experiment: Antimuscarinic activity in intact mice was determined as the dose required to double the dose of oxotremorine inducing a predetermined tremor intensity.; assay type: functional
# Summary of the method: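 Male Swiss–Webster mice (24–32 g), groups of six or more; antagonist given ip 200 μmol/kg, untreated controls. After 20 min, oxotremorine ED50 (iv) estimated by up-and-down method, end point intermittent spontaneous grade 2 tremor. Active compounds tested at two further doses; oxotremorine ED50 plotted against antagonist dose, dose doubling it found by linear regression.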
# [6] = target: Muscarinic acetylcholine receptor; experiment: Compound was tested for the concentration that inhibited the specific binding of (-)-[3H]-NMS to muscarinic acetylcholine receptor in the rat cerebral cortex.; assay type: tissue-based
# Summary of the method: (§3)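 Rat (male Sprague–Dawley, 200–300 g) cerebral cortex homogenate, 10 mg wet tissue/mL in 50 mM Na–K phosphate pH 7.4. Incubated 30 min at 30 °C with 0.3 nM (–)-[3H]NMS plus unlabelled ligand; filtration assay. Nonspecific binding with 10 μM atropine. IC50 from one-site competition fit, corrected by Cheng–Prusoff to Ki; three experiments in triplicate.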
# [7] = target: Muscarinic acetylcholine receptor; experiment: Compound was tested for the concentration that inhibited the specific binding of (-)-[3H]-NMS to muscarinic receptor in the rat cerebral cortex.; assay type: tissue-based; summary of the method: as §3
# [8] = species on record: Cavia porcellus; experiment: In vitro effective concentration required to elicit half-maximal contractile response in guinea pig ileum.
# [9] = species on record: Cavia porcellus; experiment: Maximum contractile response relative to that elicited by carbachol.; assay type: functional; summary of the method: as §1
# [10] = species on record: Cavia porcellus; experiment: Equilibrium dissociation constant of the compound-receptor complex was determined by its ability to antagonize carbachol-induced contractions in the ileum (spasmolytic activity).; assay type: functional; summary of the method: as §2
# [11] = target: Muscarinic acetylcholine receptor; experiment: Compound was tested for the concentration that inhibited the specific binding of (-)-[3H]-NMS to muscarinic receptor in the rat cerebral cortex; assay type: tissue-based; summary of the method: as §3
# [12] = species on record: Cavia porcellus; experiment: In vitro effective concentration required to elicit half-maximal contractile response in guinea pig ileum.; remark: listed apart in the source
Compound,Emax [3],Kd [4] [µM],Tremorolytic dose [5] [µM/kg],Ki [6] [µM],other results
CN1[C@@H]2CC[C@H]1C[C@@H](OC(=O)C(CO)c1ccccc1)C2 (stereo partly drawn) [ATROPINE],,,,,Kd [1]: 0.0009 µM; Tremorolytic dose [2]: 0.57 µM/kg
CC(=O)N1C(=O)CCC1C#CCN1CCCC1 (stereo not drawn),0,1.43,3.5,0.78,
CC(=O)N(C(C)=O)C(C)C#CCN1CCCC1 (stereo not drawn),0,0.28,3.2,,
CC(=O)N1C(=O)CCC1C#CCN(C)C (stereo not drawn),0,95.6,160,53.2,
CC(=O)N1CCCC1C#CCN1CCCC1 (stereo not drawn),0,1.4,,,Tremorolytic dose [2]: 6.3 µM/kg; Ki [7]: 0.67 µM
CN(C)CC#CC1CCC(=O)N1C (stereo not drawn),0,496,>200,204,
CC(=O)N(C)C(C)C#CCN1CCCC1 (stereo not drawn),0.83,,0.6,,
CN1C(=O)CCC1C#CC[N+](C)(C)C.[I-] (stereo not drawn),<0.6,,,145,EC50 [8]: > 500 µM
CC(=O)N1C(=O)CCC1C#CC[N+](C)(C)C.[I-] (stereo not drawn),0.78,,,6.4,EC50 [8]: 13.4 µM
CC(=O)N1CCCC1C#CC[N+](C)(C)C.[I-] (stereo not drawn),0.8,,,6.1,EC50 [8]: 7.5 µM
CN1C(=O)CCC1C#CCN1CCCC1 (stereo not drawn),,,78.3,,Emax [9]: 0; Kd [1]: 45.3 µM; Ki [7]: 18.3 µM
CC(=O)N1CCCC1C#CCN(C)C (stereo not drawn),0,,119,,Kd [10]: 125 µM; Ki [11]: 25.4 µM
C[N+](C)(C)CCOC(N)=O.[Cl-] [CARBACHOL],,,,,Emax [9]: 1; Kd [1]: 15.3 µM; EC50 [12]: 0.1 µM
